Laboratory results taken from ChEMBL document CHEMBL4138126, “Synthesis, antiproliferative, anti-tubulin activity, and docking study of new 1,2,4-triazoles as potential combretastatin analogues” (Eur J Med Chem, 2017).

How the values were obtained:
Format in all cases: functional
CCRF-CEM = test: Growth inhibition of human CCRF-CEM cells assessed as cell growth at 10 uM after 48 hrs by sulforhodamine B assay; details: read-out: Activity
Method in brief: (§1)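 NCI 60-cell-line panel screen (nine cancer types). Compounds added at single concentration 10^-5 M, cultures incubated 48 h; growth inhibition percentages reported.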

OVCAR-3 = test: Growth inhibition of human OVCAR3 cells assessed as cell growth at 10 uM after 48 hrs by sulforhodamine B assay; details: OVCAR-3, 48 h, read-out: Activity; method in brief: as §1
UACC-62 = test: Growth inhibition of human UACC62 cells assessed as cell growth at 10 uM after 48 hrs by sulforhodamine B assay; details: UACC-62, 48 h, read-out: Activity
Method in brief: (§2)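 NCI 60-cell-line panel from nine tumour types (leukaemia, lung, colon, CNS, melanoma, ovarian, renal, prostate, breast). Each compound was added at one single concentration, and cultures were incubated for 48 h. Results are reported as percent growth inhibition.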

MDA-MB-468 = test: Growth inhibition of human MDA-MB-468 cells assessed as cell growth at 10 uM after 48 hrs by sulforhodamine B assay; details: MDA-MB-468, 48 h, read-out: Activity; method in brief: as §1
NCI/ADR-RES = test: Growth inhibition of human NCI-ADR-RES cells assessed as cell growth at 10 uM after 48 hrs by sulforhodamine B assay; details: read-out: Activity; method in brief: as §1
MDA-MB-231 = test: Growth inhibition of human MDA-MB-231 cells assessed as cell growth at 10 uM after 48 hrs by sulforhodamine B assay; details: MDA-MB-231, 48 h, read-out: Activity; method in brief: as §1
SK-MEL-28 = test: Growth inhibition of human SK-MEL-28 cells assessed as cell growth at 10 uM after 48 hrs by sulforhodamine B assay; details: SK-MEL-28, 48 h, read-out: Activity; method in brief: as §1
COLO 205 = test: Growth inhibition of human COLO205 cells assessed as cell growth at 10 uM after 48 hrs by sulforhodamine B assay; details: COLO 205, 48 h, read-out: Activity; method in brief: as §1
SK-MEL-5 = test: Growth inhibition of human SK-MEL-5 cells assessed as cell growth at 10 uM after 48 hrs by sulforhodamine B assay; details: SK-MEL-5, 48 h, read-out: Activity; method in brief: as §1
HCC 2998 = test: Growth inhibition of human HCC2998 cells assessed as cell growth at 10 uM after 48 hrs by sulforhodamine B assay; details: HCC 2998, 48 h, read-out: Activity; method in brief: as §1
PC-3 = test: Growth inhibition of human PC3 cells assessed as cell growth at 10 uM after 48 hrs by sulforhodamine B assay; details: PC-3, 48 h, read-out: Activity; method in brief: as §1
Hs-578T = test: Growth inhibition of human Hs 578T cells assessed as cell growth at 10 uM after 48 hrs by sulforhodamine B assay; details: read-out: Activity; method in brief: as §1
SF-539 = test: Growth inhibition of human SF539 cells assessed as cell growth at 10 uM after 48 hrs by sulforhodamine B assay; details: SF-539, 48 h, read-out: Activity; method in brief: as §1
MDA-MB-435 = test: Growth inhibition of human MDA-MB-435 cells assessed as cell growth at 10 uM after 48 hrs by sulforhodamine B assay; details: MDA-MB-435, 48 h, read-out: Activity; method in brief: as §1
SR = test: Growth inhibition of human SR cells assessed as cell growth at 10 uM after 48 hrs by sulforhodamine B assay; details: read-out: Activity; method in brief: as §2
NCI-H322M = test: Growth inhibition of human NCI-H322M cells assessed as cell growth at 10 uM after 48 hrs by sulforhodamine B assay; details: read-out: Activity; method in brief: as §1
K562 = test: Growth inhibition of human K562 cells assessed as cell growth at 10 uM after 48 hrs by sulforhodamine B assay; details: K562, 48 h, read-out: Activity; method in brief: as §1
HOP-62 = test: Growth inhibition of human HOP62 cells assessed as cell growth at 10 uM after 48 hrs by sulforhodamine B assay; details: HOP-62, 48 h, read-out: Activity; method in brief: as §1
SNB-75 = test: Growth inhibition of human SNB75 cells assessed as cell growth at 10 uM after 48 hrs by sulforhodamine B assay; details: SNB-75, 48 h, read-out: Activity; method in brief: as §2
A498 = test: Growth inhibition of human A498 cells assessed as cell growth at 10 uM after 48 hrs by sulforhodamine B assay; details: A498, 48 h, read-out: Activity; method in brief: as §1
SN12C = test: Growth inhibition of human SN12C cells assessed as cell growth at 10 uM after 48 hrs by sulforhodamine B assay; details: read-out: Activity; method in brief: as §2
T47D = test: Growth inhibition of human T47D cells assessed as cell growth at 10 uM after 48 hrs by sulforhodamine B assay; details: read-out: Activity; method in brief: as §2
786-0 = test: Growth inhibition of human 786-0 cells assessed as cell growth at 10 uM after 48 hrs by sulforhodamine B assay; details: 786-0, 48 h, read-out: Activity; method in brief: as §1
IGROV-1 = test: Growth inhibition of human IGROV1 cells assessed as cell growth at 10 uM after 48 hrs by sulforhodamine B assay; details: IGROV-1, 48 h, read-out: Activity; method in brief: as §1
NCI-H226 = test: Growth inhibition of human NCI-H226 cells assessed as cell growth at 10 uM after 48 hrs by sulforhodamine B assay; details: NCI-H226, 48 h, read-out: Activity; method in brief: as §1
LOX IMVI = test: Growth inhibition of human LOXIMVI cells assessed as cell growth at 10 uM after 48 hrs by sulforhodamine B assay; details: read-out: Activity; method in brief: as §1
OVCAR-5 = test: Growth inhibition of human OVCAR5 cells assessed as cell growth at 10 uM after 48 hrs by sulforhodamine B assay; details: OVCAR-5, 48 h, read-out: Activity; method in brief: as §1
KM12 = test: Growth inhibition of human KM12 cells assessed as cell growth at 10 uM after 48 hrs by sulforhodamine B assay; details: KM12, 48 h, read-out: Activity; method in brief: as §1
UACC-257 = test: Growth inhibition of human UACC257 cells assessed as cell growth at 10 uM after 48 hrs by sulforhodamine B assay; details: UACC-257, 48 h, read-out: Activity; method in brief: as §2
CAKI-1 = test: Growth inhibition of human CAKI-1 cells assessed as cell growth at 10 uM after 48 hrs by sulforhodamine B assay; details: CAKI-1, 48 h, read-out: Activity; method in brief: as §1

SMILES	growth at 10 µM (CCRF-CEM) [%]	growth at 10 µM (OVCAR-3) [%]	growth at 10 µM (MDA-MB-468) [%]	growth at 10 µM (NCI/ADR-RES) [%]	growth at 10 µM (MDA-MB-231) [%]	growth at 10 µM (COLO 205) [%]	growth at 10 µM (PC-3) [%]	growth at 10 µM (Hs-578T) [%]	growth at 10 µM (SF-539) [%]	growth at 10 µM (MDA-MB-435) [%]	growth at 10 µM (SR) [%]	growth at 10 µM (NCI-H322M) [%]	growth at 10 µM (HOP-62) [%]	growth at 10 µM (SNB-75) [%]	growth at 10 µM (A498) [%]	growth at 10 µM (T47D) [%]	growth at 10 µM (786-0) [%]	growth at 10 µM (IGROV-1) [%]	growth at 10 µM (NCI-H226) [%]	growth at 10 µM (LOX IMVI) [%]	further results
COc1cccc(-n2nc(C(=O)NCc3ccccc3OC)nc2-c2cc(OC)c(OC)c(OC)c2)c1	107	101	99.9	77.4	93	101	104	99.9	96.5	90.8	93.8	94.3	85.9	63	104	75.8	94	88.5	96.8	95.9	growth at 10 µM (UACC-62): 97.4%; growth at 10 µM (SK-MEL-28): 115%; growth at 10 µM (SK-MEL-5): 107%; growth at 10 µM (HCC 2998): 92.1%; growth at 10 µM (K562): 122%; growth at 10 µM (SN12C): 94.8%; growth at 10 µM (OVCAR-5): 113%; growth at 10 µM (KM12): 95.6%
COc1cccc(-n2nc(C(=O)NCc3ccccc3C)nc2-c2cc(OC)c(OC)c(OC)c2)c1	104	81	90.1	63.1	73.5	84.3	83.2	77.6	87.7	85.8	65.8	87.5	71	31.7	95.9	56.4	76	72	87.9	78.7	growth at 10 µM (UACC-62): 72.5%; growth at 10 µM (SK-MEL-28): 107%; growth at 10 µM (SK-MEL-5): 86.8%; growth at 10 µM (HCC 2998): 96%; growth at 10 µM (K562): 90.8%; growth at 10 µM (SN12C): 91.7%; growth at 10 µM (OVCAR-5): 111%; growth at 10 µM (KM12): 82%
CCOc1ccc(-n2nc(C(=O)Nc3ccc(OC)c(O)c3)nc2-c2cc(OC)c(OC)c(OC)c2)cc1	89.5	97.8	101	86.4	65.8	109	72	86.8	96.2	95	68.5	84.7	99.3	71.2	111	88.8	94.5	95.2	96.5	90.6	growth at 10 µM (UACC-257): 90.8%; growth at 10 µM (CAKI-1): 86.1%; growth at 10 µM (OVCAR-5): 102%; growth at 10 µM (KM12): 92.8%
CCOc1ccc(-n2nc(C(=O)NCc3cccc(OC)c3)nc2-c2cc(OC)c(OC)c(OC)c2)cc1	94.2	93.5	87.7	82.5	76.3	91.8	78.4	93.3	88.9	92.5	72.5	81.6	72.4	53.2	98.1	69.8	90.2	80.4	89.4	88.9	growth at 10 µM (UACC-62): 82.9%; growth at 10 µM (SK-MEL-28): 109%; growth at 10 µM (SK-MEL-5): 92.2%; growth at 10 µM (HCC 2998): 102%; growth at 10 µM (K562): 88.5%; growth at 10 µM (SN12C): 96.5%; growth at 10 µM (OVCAR-5): 120%; growth at 10 µM (KM12): 96.4%
CCOc1ccc(-n2nc(C(=O)Nc3cc(F)cc(F)c3)nc2-c2cc(OC)c(OC)c(OC)c2)cc1	84.1	93.6	77	81.7	64.3	89.9	69.9	75.5	82.4	91	61.8	85.3	95	58	56	55.9	82.1	85.1	77.2	86.6	growth at 10 µM (UACC-257): 90.4%; growth at 10 µM (CAKI-1): 68.8%; growth at 10 µM (OVCAR-5): 98.8%; growth at 10 µM (KM12): 85.9%
CCOc1ccc(-n2nc(C(=O)Nc3cc(OC)c(OC)c(OC)c3)nc2-c2cc(OC)c(OC)c(OC)c2)cc1	66.5	86.9	82	85.8	50.5	80.3	70.2	65.6	87.8	79.6	40.7	89.2	95.7	65.6	67.3	51.4	77.1	90.8	78.1	89	growth at 10 µM (UACC-257): 93.1%; growth at 10 µM (CAKI-1): 77.4%; growth at 10 µM (OVCAR-5): 102%; growth at 10 µM (KM12): 81.8%
CCOc1ccc(-n2nc(C(=O)Nc3ccc(F)c(F)c3)nc2-c2cc(OC)c(OC)c(OC)c2)cc1	44.1	61	98.6	67.5	63.1	63.7	47.1	48.1	96.6	70.3	64	73	89.1	74.4	68.9	41.7	85	81.3	69.1	66.4	growth at 10 µM (UACC-257): 89.4%; growth at 10 µM (CAKI-1): 68.5%; growth at 10 µM (OVCAR-5): 101%; growth at 10 µM (KM12): 56.7%
